Most compounds without a hit are left out; they make up all but 3.1% or so of the library.
KCNQ1 act = potentiators or activators of human KCNQ1 potassium channel; CHO-K1 KCNQ1, thallium flux FluxOR fluorescence; hits give high values; B-score at 10 µM; hit rate 0.35% among 310,000; AID 2648;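 active = fluorescence ratio B-score, a plate-corrected score, at least three library SD, with initial intensity B-score within 5 SD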
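assay system = CHO-K1 cells stably expressing KCNQ1 | medium = assay buffer, equal DMSO in all wells | timing = 37 °C overnight plating, 90-min dark dye load, 20-min compound pretreatment | measured by = kinetic FluxOR thallium fluorescence, 10-s 1-Hz baseline, 110-s post-stimulus read | measure = fluorescence change relative to baseline, converted to B score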
KCNQ1 inh = blocks the human KCNQ1 potassium channel | CHO-K1 KCNQ1, FluxOR thallium flux fluorescence; hits give high values | B-score at 10 µM | P51787 | AID 2642 | hit rate 1.3% among 310,000;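 active = compounds whose thallium flux B-score, printed positive for inhibition, exceeds three library SD while starting fluorescence stays within three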;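 note: channel opened by potassium depolarization with thallium stimulus after 20 min compound exposure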
KCNK9 block = inhibitors of human KCNK9 two-pore domain potassium channel | B-score at 10 µM | hit rate 1.2% among 310,000 | AID 488922 | HEK293 KCNK9, FluxOR thallium flux fluorescence; hits give low values;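 active = ratio B-score over 3 SD below the library mean, with starting fluorescence within 5 SD of its mean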;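 note: negative B-score means less thallium flux so channel inhibition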
KCNK3 inh = human KCNK3 channel inhibition, primary screen; O14649; CHO-KCNK3 thallium flux, FluxOR fluorescence; hits give low values; B-score at 10 µM; hit rate 0.84% among 340,000; AID 602410;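 active = B-score under library mean minus 4 SD, starting fluorescence ratio at most library mean plus 5 SD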;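 note: more negative B-score means stronger inhibition of thallium flux through KCNK3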
hERG protect = compounds protecting human hERG from proarrhythmic drug block | Q12809 | CHO-hERG, FluxOR thallium flux, dofetilide IC70 present | activation (rescue from dofetilide block), less the hit threshold, % at 10 µM | hit rate 0.51% among 310,000 | AID 1511;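 active = activation above the mean of controls blocked by dofetilide plus 5 SD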;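 note: thallium influx through hERG after potassium depolarization seen as dye fluorescence rise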
KCNK9 inh conf = confirmation of human KCNK9 potassium channel inhibitors. shares compounds with KCNK9 block. HEK293 KCNK9 cells, FluxOR thallium flux fluorescence. inhibition, % at 10 µM. hit rate 43% among 4,900;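 active = thallium signal inhibited by more than 5 SD of the compound-free buffer control wells, on both duplicate plates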
Kir2-1 spec = selectivity of KCNK9 modulators against mouse Kir2.1; AID 492993; inhibition, % at 10 µM; Kir2.1 cells, FluxOR thallium flux fluorescence; hit rate 4% among 4,900; shares compounds with KCNK9 block;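 active = thallium signal drop more than 5 SD beyond the mean of the no-compound control wells, seen in both duplicate plates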;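 note: signal is fluorescence rise after thallium addition divided by baseline fluorescence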
KCNK9 uninduced = non-induced cell nonspecific activity of KCNK9 modulators; shares compounds with KCNK9 block; non-induced KCNK9-HEK293, FluxOR thallium flux; inhibition, % at 10 µM; hit rate 40% among 4,900; AID 492997;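 active = thallium signal drop beyond 5 SD of the untreated control mean, on both duplicate plates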
Hits are given with their value; n = inactive; x = not tested or not shown.

SMILES | KCNQ1 act | KCNQ1 inh | KCNK9 block | KCNK3 inh | hERG protect | KCNK9 inh conf | Kir2-1 spec | KCNK9 uninduced
COc1ccc(C(C(=O)NC2CCCCC2)N(Cc2ccco2)C(=O)c2ccccn2)c(OC)c1 (configuration not stated) | n | n | n | n | n | x | x | x
Cc1cc(=O)c2cc(Br)ccc2n1CC(=O)NCc1ccccc1 | n | n | -9.7 | n | n | n | n | 33%
CN1CCC(C(=O)N2CCCC(C(=O)c3ccc4c5c(cccc35)CC4)C2)CC1 (configuration not stated) | n | n | n | n | n | x | x | x
COc1ccc(OC)c(S(=O)(=O)N2CCN(c3c(C)cccc3C)CC2)c1 | n | n | -11 | n | n | 52% | n | 34%
CSc1ccc(C(=O)C2CCCN(C(=O)c3cccc(N4CCOCC4)c3)C2)cc1 (configuration not stated) | n | n | n | n | n | n | n | n
Cc1ccc(CSCC(=O)NCCc2ccccc2)cc1 | n | n | n | n | n | n | n | n
COC(=O)[C@@H](Cc1c[nH]c2ccccc12)NC(=O)C1CCCN(S(=O)(=O)c2ccc(C)cc2)C1 (some centres not stated) | n | n | n | n | n | x | x | x
COc1ccc(CCN(C)C(=O)C(CCSC)NC(=O)c2ccco2)cc1OC (configuration not stated) | x | x | x | n | x | x | x | x
O=C(Nc1cccc(/C=C/c2ccccn2)c1)c1ccc(-n2cncn2)c([N+](=O)[O-])c1 | n | n | n | n | n | x | x | x
Cc1ccc(-c2cc(-c3ccccc3Cl)c(C#N)c(N)n2)o1 | n | n | n | n | n | x | x | x
COc1ccccc1/C=C/C1(C(=O)NC2CCCC2)CC(=O)N1c1ccc(C)cc1 (configuration not stated) | n | n | -9.8 | n | n | n | n | 40%
O=C(Nc1ccccn1)c1cccc(S(=O)(=O)N2CCc3ccccc3C2)c1 | n | n | n | n | n | x | x | x
O=C(Nc1cccc(S(=O)(=O)N2CCCCCC2)c1)C1CCN(C(=O)c2ccc(Cl)cc2)CC1 | n | n | n | n | n | n | n | n
CN1CCC(N(C)C(=O)c2cc(-c3ccc(F)cc3)nc3ccccc23)CC1 | x | x | x | n | x | x | x | x
CCN(C(=S)Nc1cccc(C)c1)c1ccccc1 | n | n | n | n | n | x | x | x
COc1ccc(-c2noc3c2-c2nc(C4CCCCC4)sc2CC3)cc1 | n | n | n | n | n | n | n | 24.0%
CCCCOc1ccc(NC(=O)CN2CCN(Cc3ccccc3)CC2)cc1 | n | n | n | n | n | x | x | x
O=C(CCNS(=O)(=O)c1ccccc1)NCC1CCCCC1 | x | x | x | n | x | x | x | x
Cc1cccc(NC(=O)Nc2ccc(S(N)(=O)=O)cc2)c1 | n | n | n | n | n | x | x | x
CCC(=O)Nc1ccc(Cl)c(-c2nc3ncccc3o2)c1 | n | n | n | n | n | x | x | x
OC(CSc1ccccc1Cl)CN1CCN(c2ccccc2F)CC1 (configuration not stated) | n | n | n | n | n | n | n | n
O=C(NCc1ccccc1)C12CN(Cc3ccccc3)CC1C(c1cccc([N+](=O)[O-])c1)=NO2 (configuration not stated) | n | n | n | n | n | n | n | n
CN(C(=O)COC(=O)CCc1c[nH]c2ccccc12)C(c1ccccc1)c1ccccc1 | n | n | -9.5 | n | n | 44% | n | 28%
COc1ccc(C(C)(C)C)cc1NC(=O)CNc1cccc2ccccc12 | n | n | n | n | n | n | n | n
COc1cccc(=O)c2c(C)n(-c3ccc(C(=O)O)cc3)c(C)c12 | n | n | n | n | n | x | x | x
SMILES | KCNQ1 act | KCNQ1 inh | KCNK9 block | KCNK3 inh | hERG protect | KCNK9 inh conf | Kir2-1 spec | KCNK9 uninduced
Cc1nc(NC(=O)c2ccccc2)sc1C1(C)CC(c2c(Cl)cccc2Cl)=NO1 (configuration not stated) | n | n | -9.8 | n | n | 55% | n | 36%
Cc1ccc(S(=O)(=O)N2CCCCC2)cc1C(=O)OC(C)C(=O)NC1CCCCC1C (configuration not stated) | x | x | x | n | x | x | x | x
Cc1ccc(S(=O)(=O)CCC(=O)c2ccc(F)cc2)cc1 | n | n | n | n | n | x | x | x
C#CCOCCOCCOCCNc1nc(N2CCN(C(=O)[C@H](CCC(=O)O)n3cc([C@@H](N)[C@H](C)CC)nn3)CC2)nc(N2CCN(C(=O)[C@H](CCC(=O)O)n3cc([C@@H](N)CC(N)=O)nn3)CC2)n1 | x | x | x | n | x | x | x | x
CC(C)CCC(C)N=Cc1c(O)n(Cc2ccccc2)c(=O)c2ccccc12 (configuration not stated) | n | n | -13 | n | n | 74% | n | 44%
C=CCN1CN=C(NS(=O)(=O)c2ccc(NC(C)=O)cc2)NC1 | n | n | -10.2 | n | n | n | n | n
Cc1ccc(S(=O)(=O)Nc2cccc(C(=O)N3CCCC3)c2)cc1F | n | n | n | n | n | x | x | x
CCCOc1ccc(-c2nnn(CC(=O)Nc3cccc(C(=O)OC)c3)n2)cc1 | n | n | n | n | n | x | x | x
Oc1ccc(/C=N/Nc2cc(N3CCCC3)nc(N3CCCC3)n2)cc1 | n | n | n | n | n | x | x | x
O=C(OCC(=O)N1CCC(Cc2ccccc2)CC1)c1cncc(Br)c1 | x | x | x | n | x | x | x | x
Cc1ccc(O)c(-c2cc(-c3ccccc3[N+](=O)[O-])[nH]n2)c1 | n | n | n | n | n | x | x | x
COc1ccccc1C1CCN(Cc2ccccc2)CC1 | n | n | n | n | n | x | x | x
Cc1ccc(S(=O)(=O)c2ccc(C)cc2)cc1 | n | n | n | n | n | x | x | x
Clc1ccc(Cn2nc(-c3ccccc3)nc2-c2ccccc2)cc1 | n | n | -12 | n | n | 58% | n | 54%
C=CCn1c(COc2ccccc2)nnc1SCc1ccc(C#N)cc1 | n | n | n | n | n | x | x | x
COC(=O)c1cc(NC(=O)C2(S(=O)(=O)c3ccc(C)cc3)CC2)cc(C(=O)OC)c1 | n | n | n | n | n | n | n | n
O=C(O)CC(=O)Nc1cc(Cl)ccc1O | n | n | n | n | n | x | x | x
Cc1ccc2c(CN3CCCCC3)cc(=O)oc2c1C | n | n | n | n | n | n | n | n
CN(c1ccc(OCc2ccc([N+](=O)[O-])cc2)cc1)S(=O)(=O)c1ccccc1 | n | n | -8.5 | n | n | n | n | 29%
Cc1c(Cl)cccc1NC(=O)N1CCCN(c2nc(-c3ccccc3)ns2)CC1 | n | n | n | n | n | x | x | x
COc1ccc(C(=O)c2c(-c3cccc(C)c3)oc3ccc(N4CCOCC4)cc23)cn1 | n | n | n | n | n | x | x | x
O=C(Nc1cccc(Cl)c1)N(CCN1CCOCC1)Cc1cccc(Cl)c1 | n | 6 | -12 | -11 | n | 54% | n | 34%

Compound activity: PubChem BioAssay, Johns Hopkins Ion Channel Center
